Laboratory results as given in ChEMBL document CHEMBL4152379, “Discovery of Pyrrolidine Sulfonamides as Selective and Orally Bioavailable Antagonists of Transient Receptor Potential Vanilloid-4 (TRPV4)” (J Med Chem, 2018).
In brackets after ≈: the same amount, converted by molar mass.

Legend:
[1] = Aqueous solubility of the compound; format: physicochemical; conditions: buffer
[2] = organism: Rattus norvegicus; experiment: Unbound clearance in Sprague-Dawley rat; format: ADME, organism-based; conditions: in vivo
[3] = Oral bioavailability in Sprague-Dawley rat; format: ADME, organism-based; conditions: in vivo
In short: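 Male Sprague-Dawley rats with femoral vein, femoral artery and gastric catheters; noncrossover design, 2 rats per route; cassette dosing of up to five compounds. i.v. target 1 mg/kg in 5% DMSO/20% Cavitron (pH 4), infused over 30 min. Oral gastric bolus target 2 mg/kg in 5% DMSO/6% Cavitron (pH 4). Plasma sampled to 24 h and measured by HPLC−MS/MS. Noncompartmental analysis; F from dose-normalized AUC(0−∞) relative to mean i.v. AUC.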

[4] = biological target: Transient receptor potential cation channel subfamily M member 4 (Homo sapiens, UniProt Q8TD43); experiment: Inhibition of TRPM4 (unknown origin)
[5] = biological target: Transient receptor potential cation channel subfamily M member 8 (Homo sapiens, UniProt Q7Z2W7); experiment: Inhibition of TRPM8 (unknown origin)
[6] = biological target: T1, Short transient receptor potential channel 4 (Homo sapiens, UniProt Q9UBN4); experiment: Inhibition of TRPC4 (unknown origin)
T1 sequence (Q9UBN4 whole entry): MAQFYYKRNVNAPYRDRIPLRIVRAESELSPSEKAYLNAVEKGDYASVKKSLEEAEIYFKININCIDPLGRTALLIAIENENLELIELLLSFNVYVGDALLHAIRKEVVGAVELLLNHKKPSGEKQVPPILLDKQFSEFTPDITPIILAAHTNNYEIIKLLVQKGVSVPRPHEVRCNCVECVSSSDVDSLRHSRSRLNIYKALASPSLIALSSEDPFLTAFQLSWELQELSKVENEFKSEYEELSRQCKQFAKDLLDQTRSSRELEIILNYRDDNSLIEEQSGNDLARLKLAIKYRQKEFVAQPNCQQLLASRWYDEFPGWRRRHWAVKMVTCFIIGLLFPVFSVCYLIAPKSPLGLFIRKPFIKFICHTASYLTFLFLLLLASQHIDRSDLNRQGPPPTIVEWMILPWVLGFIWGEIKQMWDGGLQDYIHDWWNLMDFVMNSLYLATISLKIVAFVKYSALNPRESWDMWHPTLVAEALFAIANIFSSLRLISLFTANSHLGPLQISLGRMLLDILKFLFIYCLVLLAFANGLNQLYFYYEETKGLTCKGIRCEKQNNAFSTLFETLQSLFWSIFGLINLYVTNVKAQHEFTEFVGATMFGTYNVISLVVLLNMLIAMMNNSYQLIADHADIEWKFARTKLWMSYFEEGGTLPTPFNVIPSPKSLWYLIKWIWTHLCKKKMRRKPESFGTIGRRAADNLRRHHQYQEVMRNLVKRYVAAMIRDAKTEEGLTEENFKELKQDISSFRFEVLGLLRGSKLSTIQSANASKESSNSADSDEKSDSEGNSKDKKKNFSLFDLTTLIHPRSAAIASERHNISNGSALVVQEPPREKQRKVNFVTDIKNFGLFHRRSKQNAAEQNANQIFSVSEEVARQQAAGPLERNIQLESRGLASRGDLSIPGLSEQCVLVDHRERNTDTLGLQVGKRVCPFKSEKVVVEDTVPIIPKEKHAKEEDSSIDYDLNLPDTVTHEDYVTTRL

[7] = biological target: T2, Short transient receptor potential channel 6 (Homo sapiens, UniProt Q9Y210); experiment: Inhibition of TRPC6 (unknown origin)
T2 sequence (Q9Y210 whole entry): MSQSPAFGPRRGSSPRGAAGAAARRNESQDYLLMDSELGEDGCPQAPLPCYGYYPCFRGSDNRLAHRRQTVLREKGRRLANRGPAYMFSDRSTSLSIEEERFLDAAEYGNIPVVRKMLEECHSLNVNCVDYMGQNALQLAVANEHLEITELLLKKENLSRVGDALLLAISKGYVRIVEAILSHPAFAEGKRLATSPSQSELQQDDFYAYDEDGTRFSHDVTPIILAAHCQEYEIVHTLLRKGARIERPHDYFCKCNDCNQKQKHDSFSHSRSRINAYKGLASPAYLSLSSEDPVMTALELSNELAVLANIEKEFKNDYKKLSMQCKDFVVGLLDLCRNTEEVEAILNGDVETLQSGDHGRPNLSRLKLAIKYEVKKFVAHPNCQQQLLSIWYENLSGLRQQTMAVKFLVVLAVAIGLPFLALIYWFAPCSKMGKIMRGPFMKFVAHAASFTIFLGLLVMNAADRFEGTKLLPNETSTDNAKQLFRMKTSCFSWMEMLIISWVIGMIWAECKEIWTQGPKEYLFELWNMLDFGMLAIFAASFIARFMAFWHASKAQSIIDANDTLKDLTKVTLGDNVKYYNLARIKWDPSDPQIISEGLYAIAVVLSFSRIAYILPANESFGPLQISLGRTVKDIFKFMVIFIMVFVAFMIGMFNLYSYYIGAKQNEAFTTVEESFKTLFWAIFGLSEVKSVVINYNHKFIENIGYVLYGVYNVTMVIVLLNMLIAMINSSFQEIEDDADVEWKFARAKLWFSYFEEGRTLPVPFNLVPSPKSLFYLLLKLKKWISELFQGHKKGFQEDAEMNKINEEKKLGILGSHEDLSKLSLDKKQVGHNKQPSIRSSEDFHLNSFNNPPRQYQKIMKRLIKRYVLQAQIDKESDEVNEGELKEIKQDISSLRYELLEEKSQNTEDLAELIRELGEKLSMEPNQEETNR

Sequence of Transient receptor potential cation channel subfamily M member 8 (Q7Z2W7 whole entry): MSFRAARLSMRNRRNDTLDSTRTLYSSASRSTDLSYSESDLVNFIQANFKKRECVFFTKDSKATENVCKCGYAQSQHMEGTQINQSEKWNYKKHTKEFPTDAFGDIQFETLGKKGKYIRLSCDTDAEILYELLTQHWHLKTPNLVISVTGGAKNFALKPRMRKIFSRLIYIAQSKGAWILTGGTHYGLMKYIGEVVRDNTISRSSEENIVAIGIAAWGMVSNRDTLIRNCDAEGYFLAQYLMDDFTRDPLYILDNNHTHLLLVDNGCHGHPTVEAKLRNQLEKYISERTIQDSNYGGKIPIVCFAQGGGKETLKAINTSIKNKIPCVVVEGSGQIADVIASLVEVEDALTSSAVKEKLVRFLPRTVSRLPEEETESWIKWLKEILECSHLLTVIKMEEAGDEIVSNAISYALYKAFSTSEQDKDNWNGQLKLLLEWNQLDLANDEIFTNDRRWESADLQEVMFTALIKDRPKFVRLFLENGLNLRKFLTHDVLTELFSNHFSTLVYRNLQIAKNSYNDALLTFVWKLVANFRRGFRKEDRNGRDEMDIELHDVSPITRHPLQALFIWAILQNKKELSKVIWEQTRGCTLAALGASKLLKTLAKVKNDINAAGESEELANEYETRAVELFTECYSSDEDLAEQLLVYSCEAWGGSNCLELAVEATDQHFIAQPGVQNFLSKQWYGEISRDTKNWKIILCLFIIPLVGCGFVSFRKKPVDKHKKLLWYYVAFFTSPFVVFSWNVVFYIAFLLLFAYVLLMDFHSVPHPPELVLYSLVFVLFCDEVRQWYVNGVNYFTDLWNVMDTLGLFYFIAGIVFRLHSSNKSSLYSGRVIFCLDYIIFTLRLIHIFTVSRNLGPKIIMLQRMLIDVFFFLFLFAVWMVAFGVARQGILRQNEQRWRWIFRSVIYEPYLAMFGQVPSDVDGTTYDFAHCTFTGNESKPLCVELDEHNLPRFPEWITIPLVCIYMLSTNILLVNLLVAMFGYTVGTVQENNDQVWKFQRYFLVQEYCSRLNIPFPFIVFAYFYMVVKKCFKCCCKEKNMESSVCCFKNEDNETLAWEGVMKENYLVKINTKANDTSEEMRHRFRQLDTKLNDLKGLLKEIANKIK
Sequence of Transient receptor potential cation channel subfamily M member 4 (Q8TD43 whole entry): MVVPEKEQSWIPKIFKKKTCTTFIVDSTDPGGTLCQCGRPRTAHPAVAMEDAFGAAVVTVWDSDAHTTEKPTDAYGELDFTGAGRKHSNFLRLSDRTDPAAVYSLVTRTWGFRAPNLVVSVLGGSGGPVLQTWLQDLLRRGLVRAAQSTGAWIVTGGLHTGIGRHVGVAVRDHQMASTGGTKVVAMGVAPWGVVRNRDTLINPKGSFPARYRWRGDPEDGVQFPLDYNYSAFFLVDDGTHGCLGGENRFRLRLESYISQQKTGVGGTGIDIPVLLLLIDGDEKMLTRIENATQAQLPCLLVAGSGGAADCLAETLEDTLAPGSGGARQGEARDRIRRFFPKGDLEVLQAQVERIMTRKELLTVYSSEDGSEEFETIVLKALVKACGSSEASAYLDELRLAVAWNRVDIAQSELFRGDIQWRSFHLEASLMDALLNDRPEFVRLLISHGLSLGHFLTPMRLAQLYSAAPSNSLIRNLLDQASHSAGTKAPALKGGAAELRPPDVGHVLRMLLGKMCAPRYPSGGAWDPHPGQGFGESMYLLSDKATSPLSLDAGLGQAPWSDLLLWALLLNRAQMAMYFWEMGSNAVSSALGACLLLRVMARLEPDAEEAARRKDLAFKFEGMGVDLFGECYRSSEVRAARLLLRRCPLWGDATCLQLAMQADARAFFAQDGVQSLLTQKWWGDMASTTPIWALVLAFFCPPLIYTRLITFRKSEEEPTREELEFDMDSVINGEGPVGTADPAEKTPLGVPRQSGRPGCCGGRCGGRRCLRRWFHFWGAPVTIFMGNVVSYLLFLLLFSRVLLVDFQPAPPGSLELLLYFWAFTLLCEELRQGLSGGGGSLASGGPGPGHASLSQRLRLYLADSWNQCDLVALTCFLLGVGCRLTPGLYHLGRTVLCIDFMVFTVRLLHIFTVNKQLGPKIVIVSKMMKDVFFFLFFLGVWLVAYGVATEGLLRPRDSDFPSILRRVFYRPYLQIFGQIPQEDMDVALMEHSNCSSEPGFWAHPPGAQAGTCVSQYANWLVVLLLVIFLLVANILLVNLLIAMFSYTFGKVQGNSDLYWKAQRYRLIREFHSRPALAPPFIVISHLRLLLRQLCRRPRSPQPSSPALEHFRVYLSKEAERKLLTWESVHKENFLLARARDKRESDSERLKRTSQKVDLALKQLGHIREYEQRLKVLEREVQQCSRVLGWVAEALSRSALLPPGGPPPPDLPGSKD

solubility [1]: 360 µM (≈ 166 µg/mL)
CL free [2]: 966 mL/min/kg
bioavailability [3]: 35%
IC50 [5]: > 10 µM
IC50 [6]: > 10 µM
IC50 [7]: > 10 µM
Compound: N#Cc1ccc(O[C@H]2CN(S(=O)(=O)c3ccc(Cl)cc3Cl)C[C@@]2(O)CO)cc1F
IC50 [4]: > 10 µM
